# Experimental data published in ChEMBL document CHEMBL1641530, “Silanetriols as in vitro inhibitors for AChE” (Bioorg Med Chem Lett, 2011).
# Calls of active or inactive are those of the source. The calls are words filed in the database; no cut-off is given here.
# Experiments:
# [1] = target: Acetylcholinesterase (Electrophorus electricus) (UniProt O42275); experiment: Inhibition of Electrophorus electricus AChE at 100 uM by Ellman's method relative to control
# Summary of the method: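 Modified colorimetric Ellman assay: AChE hydrolyses acetylthiocholine to thiocholine. Final compound concentration 100 µM, read after 15 min. […] Mean ± SEM of at least eight independent experiments.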
# [2] = test system: MRC5; experiment: Cytotoxicity against human MRC5 after 45 hrs by XTT proliferation assay; assay type: functional, cell-based
# Summary of the method: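 Human fetal lung fibroblasts (MRC-5) treated with compound, then XTT added at 1, 15 and 41 h. Dehydrogenase cleavage of XTT to orange formazan ran for 4 h and was read photometrically at two wavelengths. Viability is given relative to solvent-only cells. For the 15 h figure, mean ± SEM of at least six independent experiments.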
# [3] = target: Acetylcholinesterase (Electrophorus electricus) (UniProt O42275); experiment: Irreversible inhibition of Electrophorus electricus AChE by Ellman's method
# Summary of the method: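 Reversibility was probed by following AChE inhibition over time in the modified Ellman assay (acetylthiocholine substrate). Activity is referred to solvent control. Mean ± SEM of at least eight independent experiments.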
# [4] = target: Acetylcholinesterase (Electrophorus electricus, UniProt O42275); experiment: Inhibition of Electrophorus electricus AChE by Ellman's method
# Acetylcholinesterase, sequence (O42275 whole entry): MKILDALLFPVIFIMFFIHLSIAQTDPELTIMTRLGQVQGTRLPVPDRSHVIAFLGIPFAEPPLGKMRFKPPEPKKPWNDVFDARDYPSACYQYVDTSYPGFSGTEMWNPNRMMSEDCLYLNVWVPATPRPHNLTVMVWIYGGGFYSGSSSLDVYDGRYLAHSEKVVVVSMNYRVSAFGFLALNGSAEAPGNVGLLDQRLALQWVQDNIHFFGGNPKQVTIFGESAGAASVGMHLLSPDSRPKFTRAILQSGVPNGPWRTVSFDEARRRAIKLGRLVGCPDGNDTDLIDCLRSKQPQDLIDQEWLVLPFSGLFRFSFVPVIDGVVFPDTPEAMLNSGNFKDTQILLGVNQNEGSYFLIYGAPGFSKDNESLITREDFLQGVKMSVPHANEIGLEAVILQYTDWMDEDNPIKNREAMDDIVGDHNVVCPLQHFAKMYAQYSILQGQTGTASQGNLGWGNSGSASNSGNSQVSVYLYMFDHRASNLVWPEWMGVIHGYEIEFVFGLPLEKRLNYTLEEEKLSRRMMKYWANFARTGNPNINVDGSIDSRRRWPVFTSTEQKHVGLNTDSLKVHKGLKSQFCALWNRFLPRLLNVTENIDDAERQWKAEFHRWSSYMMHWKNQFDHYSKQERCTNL
# Summary of the method: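 Ellman-type colorimetric assay with acetylthiocholine as substrate. Four concentrations between 30 and 300 µM were tested, inhibition taken as % of solvent control, and IC50 derived from the concentration–inhibition plot. Mean ± standard deviation of at least eight independent experiments.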
# Acetylcholinesterase (Electrophorus electricus), sequence (O42275 24-633 limits assumed): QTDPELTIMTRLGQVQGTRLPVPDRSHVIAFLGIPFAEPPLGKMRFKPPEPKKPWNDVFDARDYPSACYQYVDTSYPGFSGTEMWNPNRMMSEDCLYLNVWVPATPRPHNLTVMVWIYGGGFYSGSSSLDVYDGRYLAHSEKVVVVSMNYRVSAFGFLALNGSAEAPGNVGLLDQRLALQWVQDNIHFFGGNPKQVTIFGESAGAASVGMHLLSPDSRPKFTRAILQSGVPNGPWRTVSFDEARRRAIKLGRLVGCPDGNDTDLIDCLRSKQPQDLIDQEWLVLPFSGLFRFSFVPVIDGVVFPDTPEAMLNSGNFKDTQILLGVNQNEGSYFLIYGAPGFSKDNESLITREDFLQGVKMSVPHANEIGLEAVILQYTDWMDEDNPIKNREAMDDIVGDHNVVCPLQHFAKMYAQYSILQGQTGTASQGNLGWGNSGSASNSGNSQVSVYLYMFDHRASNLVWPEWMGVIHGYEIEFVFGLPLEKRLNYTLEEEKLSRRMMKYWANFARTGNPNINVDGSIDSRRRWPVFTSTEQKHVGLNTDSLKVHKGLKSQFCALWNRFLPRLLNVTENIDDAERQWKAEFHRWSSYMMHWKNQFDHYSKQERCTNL
Structure (SMILES),inhibition [1],Activity [2],inhibition [3],IC50 [4]
CCC(C)(C)[Si](O)(O)O,10%,inactive,inactive,
O[Si](O)(O)C1CCCCC1 [CYCLOHEXYLSILANETRIOL],45%,inactive,inactive,121 µM
Cc1cc(C)c(-c2cccc(-c3c(C)cc(C)cc3C)c2[Si](O)(O)O)c(C)c1,12%,inactive,inactive,
